PABP FP inh – PABP-poly(A) binding inhibition; P11940; PABP-poly(A) RNA binding, fluorescence polarization; inhibition, % at 35 µM; 290,000 compounds, 1% hits;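 note: calls also rest on retests at 20 µM and on dose response follow-up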
Target sequence (P11940 whole entry, looked up): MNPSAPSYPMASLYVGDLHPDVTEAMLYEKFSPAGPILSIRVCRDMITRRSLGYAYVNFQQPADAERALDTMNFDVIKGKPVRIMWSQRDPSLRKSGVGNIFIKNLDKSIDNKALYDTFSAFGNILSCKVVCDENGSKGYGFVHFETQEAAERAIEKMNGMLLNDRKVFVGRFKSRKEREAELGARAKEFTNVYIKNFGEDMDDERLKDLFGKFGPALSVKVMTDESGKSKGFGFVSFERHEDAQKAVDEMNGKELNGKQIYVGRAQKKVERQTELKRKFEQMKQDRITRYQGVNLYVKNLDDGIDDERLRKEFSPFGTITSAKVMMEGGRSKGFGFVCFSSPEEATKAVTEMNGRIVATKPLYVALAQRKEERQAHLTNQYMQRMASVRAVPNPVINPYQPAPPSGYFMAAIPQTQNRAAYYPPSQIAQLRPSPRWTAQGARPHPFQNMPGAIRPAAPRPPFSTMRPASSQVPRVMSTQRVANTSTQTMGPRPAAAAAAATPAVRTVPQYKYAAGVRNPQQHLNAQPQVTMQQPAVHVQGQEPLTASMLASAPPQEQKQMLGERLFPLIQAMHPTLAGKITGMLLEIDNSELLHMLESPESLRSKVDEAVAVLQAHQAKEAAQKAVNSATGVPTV
NS3 helicase inh – HCV NS3 helicase inhibition | NS3 helicase DNA unwinding, Cy5 molecular beacon fluorescence | 290,000 compounds, 0.56% hits | inhibition, % at 10.9 µM;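 active = inhibition above the mean of all tested compounds plus 3 SD, set per campaign, cut at about 35% in these data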;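 note: 0% = DMSO wells and 100% = thioflavine S control wells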
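Assay system – hepatitis C virus NS3 helicase domain fragment enzyme · Buffer or medium – MOPS pH 6.5, MgCl2, DTT, Tween20, BSA · Reagent – Cy5/quencher beacon DNA duplex and ATP to start · Compound – single 10.9 µM dose · Timing – 1 h at 25 °C · Technique – Cy5 beacon fluorescence read at start and 1 h · Measure – % inhibition of unwinding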
core dimer inh – HCV core protein dimerization inhibition; AID 1899; TR-FRET GST/Flag-core106 dimerization, 1536-well; inhibition, % at 5 µM; 300,000 compounds, 0.33% hits;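 active = inhibition above the mean of all tested compounds plus 3 SD, set per screening campaign, cut at about 45% in these data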
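Assay system: Tagged HCV core106 pair (GST and Flag) | Buffer or medium: KF-containing HEPES buffer, pH 7.45, DTT, CHAPS, BSA | Also added: Eu donor and XL665 acceptor anti-tag antibodies | Dosing: One concentration, 5 µM, in 0.5% DMSO | Timing: 4 h at 22.5 °C | Technique: TR-FRET 671 and 617 nm emission | Repeats: Singlicate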
DNA FID counter – fluorescent intercalator displacement, NS3 helicase counter-screen | inhibition, % at 7.9 µM | DNA fluorescent intercalator displacement, fluorescence | 290,000 compounds, 0.17% hits; in the data active = inhibition above about 37%;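 note: 0% = vehicle and 100% = reference compound; higher means more ethidium bromide displaced from hairpin DNA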
eIF4H FP inh – inhibitors of RNA binding by human eIF4H; Q15056; eIF4H fluorescence polarization binding assay; inhibition, % at 35 µM; 290,000 compounds, 0.94% hits;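 note: calls also rest on retests at 20 µM and on dose response follow-up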
PABP1 MLLE inh – blocks PAM2 peptide binding to the PABP1 MLLE domain. inhibition, % at 20 µM. GST-MLLE / FITC-PAM2 fluorescence polarization. 360,000 compounds, 0.36% hits. P11940; in the data active = inhibition above about 35%, passing the limit was not always enough;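 note: plate controls were DMSO wells with GST-MLLE for no effect and wells lacking GST-MLLE protein for full effect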
* hit, by the source's call; ? = inconclusive; . = not tested or not shown; + = active, no number. An excerpt weighted towards active compounds, which were near 2% of everything screened. Unless noted, the rule behind the calls is not given here.

SMILES	PABP FP inh	NS3 helicase inh	core dimer inh	DNA FID counter	eIF4H FP inh	PABP1 MLLE inh
Cc1ccc(C)c(NC(=O)CCNS(=O)(=O)c2ccc3[nH]c(=O)oc3c2)c1	28	8	9	-4	73*	-16
O=C(CC[C@H]1O[C@@H](n2cnc3c(NC(=O)c4ccccc4)ncnc32)[C@H](O)[C@@H]1O)NCC1CCN(Cc2ccccc2)CC1	.	.	.	.	.	13
Oc1ccc(C2Nc3cccc4cccc(c34)N2)c(O)c1	41*	6	0	0	89*	7
COc1ccc(NC(=O)c2c3c(nc4ccccc24)CCC3)cc1S(=O)(=O)N1CCOCC1	8.5*	9	78*	-24	99	-15
CCOC(=O)CC(=O)CSc1nc(-c2cccnc2)ccc1C#N	77*	7	5	-6	69*	3
Cc1nc2ccc(NC(=O)N3CCCCC3)cc2nc1C	-2	-9	-2	-13	-1	8
CCOC(=O)CSC1=N/C(=C\c2cc(OC)c(OC)c(OC)c2)C(=O)N1C	0	15	-11	-7	-2	42*
Cc1ccc(C2C(C#N)=C(N)Oc3cc(N)ccc32)cc1 (stereo unspecified)	1	-6	1	-8	-9	3
Cc1cc(NC(=O)/C(C#N)=C\c2ccc(-c3ccc(SC(F)F)cc3)o2)n(-c2ccccc2)n1	.	.	.	.	.	-128
CC(=O)Nc1ccc(C(=O)CSc2ncn(-c3ccccc3)n2)cc1	3	-7	0	-3	-6	41*
O=c1[nH]c2cc3c(cc2cc1CN(CCc1ccccc1)Cc1nnnn1C1CCCC1)OCCO3	62*	4	.	0	97*	.
CCCN1CCC(NC23CC4CC(CC(C4)C2)C3)CC1	21	1	4	2	-4	.
CCOC(=O)C1=c2s/c(=C\c3ccncc3)c(=O)n2C(N)=C(C(=O)OC)C1c1ccncc1 (stereo unspecified)	-1	0	4	-7	1	9
O=C(NCc1ccccc1)c1cc(C2COCCN2S(=O)(=O)c2ccccc2)on1 (stereo unspecified)	.	.	.	.	.	-5
Cc1nn(-c2ccccc2)c(C)c1C(=O)OCC(O)=C(C#N)c1nc2ccccc2[nH]1	.	.	.	.	.	-43
C(=N\Nc1nc(-c2ccccc2)cs1)/c1cccs1	10	18	14	1	-10	19
C#CCOCCOCCOCCNc1nc(N2CCN(C(=O)[C@H](C(C)C)n3cc(CCO)nn3)CC2)nc(N2CCN(C(=O)[C@H]([C@@H](C)CC)n3cc(CCC(=O)O)nn3)CC2)n1	.	.	.	.	.	8
O=C(CSc1ccc(-c2ccco2)nn1)N1CCCCC1	2.1*	-3	-3	0	95	28
Nc1nccc(-c2cccs2)n1	-9	4	-2	-2	4	-5
O=C(O)C1CSC(c2ccncc2)N1 (stereo unspecified)	3	2	-9	0	0	38*
COc1ccc2c(c1)nc(-c1cccc(Br)c1)c(=O)n2C(c1ccccn1)c1nc2ccccc2[nH]1 (stereo unspecified)	.	.	.	.	.	-36
O=C(N/N=C/c1cc2c(cc1[N+](=O)[O-])OCO2)c1cccnc1	30*	25	1	-4	85*	0
CC(=O)C[C@H](O)CC(=O)[C@H]1OC(=O)CC/C=C\Cc2ccccc21	.	.	.	.	.	2
CC/C(=N\Nc1ccc([N+](=O)[O-])cc1)c1ccccc1	126*	-10	-6	9	61	-74
N#Cc1c(C#N)c(O)c2ccccc2c1O	22	3	-30	2	13	29
SMILES	PABP FP inh	NS3 helicase inh	core dimer inh	DNA FID counter	eIF4H FP inh	PABP1 MLLE inh
Cc1ccccc1CSCC(=O)NC(=O)NCc1ccco1	45*	17	58*	-8	55*	12
O=c1oc2ccccc2cc1-c1nc(-c2cccs2)cs1	21	5	3	-4	21	5
COc1cccc(N=C2NC(=O)/C(=C/c3cc([N+](=O)[O-])ccc3O)S2)c1	51	24	15	-10	66	-59
Cn1ccnc1COc1ccc(C=O)cc1	2	-1	7	-3	-9	-9
CCCNc1nc2nc3ccccn3c(=O)c2cc1C(=O)NCCN1CCOCC1	12	7	5	40*	3	-2
Cc1[nH]c2ccccc2c1CC(=O)O	7	5	6	-2	8	5
CNc1ccc(Br)cc(C(=O)/C=C/c2ccc(OC)cc2)c1=O	1	33	18	-17	32	-23
COc1ccccc1OCCC(=O)O	60*	-12	2	3	+	-4
CC[n+]1c(/C=C(/C)SC)sc2ccccc21	0	3	-3	-21	4	46*
Cc1nc2c(OCc3cc(Cl)cc(Cl)c3)cccn2c1N(C)C(=O)CCC1CCCC1	.	.	.	.	.	-2
CNc1ncnc2c1ncn2[C@H]1CN(Cc2ccc(F)cc2)C[C@@H](CO)O1	.	.	.	.	.	-3
Cc1ccccc1Nc1nc(N)[nH]c(=O)c1N=O	.	.	.	.	.	45*
CCOC(=O)N1CCN(C(=O)c2[nH]c(C(F)(F)F)nc2-c2ccccc2)CC1	.	.	.	.	.	5
CN(CCOC(=O)/C=C/c1ccco1)Cc1ccccc1	46*	23	1	-4	90*	10
Cc1ccc(C(=O)/C=C/C(=O)O)cc1	0	20	-3	-6	-1	44*
CCCCn1c(NC(=O)CC)c(C#N)c2nc3ccccc3nc21	-9	10	0	-1	43	-26
COc1ccccc1C(=O)NC(=S)N1CCCc2ccccc21	57*	-1	3	0	32	17
C=CCCC(=O)N1C[C@@H](CO)[C@@H](NC)C[C@H]1c1ccccc1Br	.	.	.	.	.	13
COc1ccc(CCn2c(C)cc(C(=O)COC(=O)c3ccc(NC(=O)CC#N)cc3)c2C)cc1	?	21	50*	-40	?	-46
CCN=C1S/C(=C\c2ccc(-c3cccc(C(=O)O)c3)o2)C(=O)N1CC	1	17	-14	-14	64*	9
Cc1ccc(Cl)cc1N1CCN(C(=O)CN(c2ccccc2)S(=O)(=O)N(C)C)CC1	-9	0	29	-12	62*	7
O=C1/C(=C\c2ccc(O)cc2)SC(=S)N1/N=C/c1ccc(O)cc1	53*	3	-10	-3	83*	-142
COc1cccc(NC(=O)CN(C)C(=O)CCc2nc3sc4c(c3c(=O)[nH]2)CCCC4)c1	22	9	49*	-46	28	-3
CCCCCn1c(=O)[nH]c2cc(C(=O)O)ccc2c1=O	24	5	-2	1	6	2
NC(=O)NC(=O)CSc1nc(C2CCCCC2)n(-c2ccccc2)n1	4	-4	2	-8	-1	-2
CCOC(=O)c1cnc2ccc(OCC)cc2c1NCCCN1CCOCC1	7	30	2	55*	-1	9
